Source: ChEMBL document CHEMBL1131259, “Synthesis and evaluation of diphenyl phosphonate esters as inhibitors of the trypsin-like granzymes A and K and mast cell tryptase” (J Med Chem, 1998)
Active and inactive are the calls of the source. The rule behind the calls is not given here.

Key:
[1] = molecular target: T1, Granzyme A (Homo sapiens) (UniProt P12544); assay: Inhibition of human granzyme A
T1 sequence (whole entry): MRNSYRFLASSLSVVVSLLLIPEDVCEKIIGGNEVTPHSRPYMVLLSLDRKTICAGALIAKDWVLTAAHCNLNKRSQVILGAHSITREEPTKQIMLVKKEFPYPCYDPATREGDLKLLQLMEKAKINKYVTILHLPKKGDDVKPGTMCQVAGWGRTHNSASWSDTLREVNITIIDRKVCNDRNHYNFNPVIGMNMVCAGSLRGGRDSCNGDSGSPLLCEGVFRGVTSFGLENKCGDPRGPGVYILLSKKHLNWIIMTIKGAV
How it was run: (§1)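 Recombinant human and rat granzyme A, incubated with inhibitor (1.0–450 μM) at 25 °C in 0.1 M Hepes, 0.01 M CaCl2, pH 7.5 (7.6% DMSO). Timed aliquots were read for residual activity on Cbz-Arg-SBzl with DTNB at 405 nm. k_obs came from ln vt/vo vs time over 5–10 points and 2–3 half-lives, two k_obs per inhibitor. DMSO controls were run.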

[2] = molecular target: T2, Granzyme K (Rattus norvegicus) (UniProt P49864); assay: Inhibition of rat granzyme K
T2 sequence (whole entry): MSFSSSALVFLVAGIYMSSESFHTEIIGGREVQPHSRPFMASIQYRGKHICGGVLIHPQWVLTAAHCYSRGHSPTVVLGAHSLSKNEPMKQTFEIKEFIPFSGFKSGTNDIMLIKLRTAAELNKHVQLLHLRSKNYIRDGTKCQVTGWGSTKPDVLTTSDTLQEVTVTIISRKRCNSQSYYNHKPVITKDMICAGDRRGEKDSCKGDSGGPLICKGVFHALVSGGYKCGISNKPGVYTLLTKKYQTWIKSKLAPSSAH
How it was run: (§2)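 Native rat granzyme K, purified by size-exclusion in 1 M NaCl then MonoS cation exchange. Incubated with inhibitor (1.0–450 μM) at 25 °C in 0.1 M Hepes, 0.01 M CaCl2, pH 7.5 (7.1% DMSO). Timed aliquots were read for residual activity on Cbz-Arg-SBzl with DTNB at 405 nm. k_obs came from ln vt/vo vs time, one or two per inhibitor. For no-inhibition lines, none was seen after 25 min.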

[3] = molecular target: T3, Serine protease 1 (Bos taurus) (UniProt P00760); assay: Inhibition of bovine trypsin
T3 sequence (whole entry): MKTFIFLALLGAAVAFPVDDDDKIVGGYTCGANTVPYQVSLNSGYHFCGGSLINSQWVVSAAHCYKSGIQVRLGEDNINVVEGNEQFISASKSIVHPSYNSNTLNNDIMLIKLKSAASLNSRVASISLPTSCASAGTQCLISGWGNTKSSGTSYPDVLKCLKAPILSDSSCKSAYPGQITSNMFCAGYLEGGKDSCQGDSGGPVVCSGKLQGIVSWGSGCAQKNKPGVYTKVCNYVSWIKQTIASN
How it was run: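 Irreversible inhibition assayed by incubation at 25 °C in 0.1 M Hepes, 0.01 M CaCl2, pH 7.5 (2% DMSO), inhibitor 1.0–450 μM. Timed aliquots were read for residual activity on Cbz-Arg-SBzl with DTNB at 410 nm. Pseudo-first-order k_obs came from ln vt/vo vs time, using 5–10 points over 2–3 half-lives, three k_obs per inhibitor. DMSO-only controls were run. For no-inhibition lines, none was seen after 25 min.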

Tryptase (Homo sapiens) [4] = molecular target: T4, Tryptase (Homo sapiens) (UniProt Q9BZJ3+Q15661+Q9NRR2); assay: Inhibition of mast cell tryptase; assay type: protein assay
How it was run: (§3)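 Human lung mast cell tryptase, high-molecular-weight form, heparin-free, active sites titrated with MUGB. Incubated with inhibitor at 25 °C in 0.1 M Hepes, 10% glycerol, 10 mM heparin, pH 7.5 (7.1% DMSO). […] DMSO controls were run.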

[5] = molecular target: T5, Granzyme A (Rattus norvegicus) (UniProt Q8CJF4); assay: Inhibition of rat granzyme A.; how it was run: as §1
T5 sequence (whole entry): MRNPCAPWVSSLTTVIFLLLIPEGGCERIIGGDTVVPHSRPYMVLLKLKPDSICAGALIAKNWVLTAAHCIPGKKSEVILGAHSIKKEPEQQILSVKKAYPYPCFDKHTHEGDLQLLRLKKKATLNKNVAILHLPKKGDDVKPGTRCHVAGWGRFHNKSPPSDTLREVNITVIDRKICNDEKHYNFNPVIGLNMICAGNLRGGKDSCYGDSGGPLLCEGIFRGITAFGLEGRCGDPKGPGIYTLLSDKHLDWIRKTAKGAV

Tryptase (Homo sapiens) [6] = molecular target: T4, Tryptase (Homo sapiens); assay: Compound was evaluated to inhibit mast cell tryptase; No inhibition; assay type: protein assay; how it was run: as §3
[7] = molecular target: T2, Granzyme K (Rattus norvegicus); assay: Compound was evaluated to inhibit rat granzyme K; No inhibition; how it was run: as §2

SMILES | kobs/[I] (second-order inactivation rate constant) [1] | kobs/[I] (second-order inactivation rate constant) [2] | K obs / 1 [3] | kobs/[I] (second-order inhibition rate constant) (Tryptase (Homo sapiens) [4]) | K obs / 1 [5] | K obs / 1 (Tryptase (Homo sapiens) [6]) | K obs / 1 [7]
NCCCCC(NC(=O)OCc1ccccc1)P(=O)(Oc1ccccc1)Oc1ccccc1 (stereo not drawn) | 1210 M⁻¹ s⁻¹ | 23 M⁻¹ s⁻¹ | 6240 M⁻¹ s⁻¹ | 89 M⁻¹ s⁻¹ |  |  | 
N=C(N)c1ccc(C(NC(=O)/C=C/c2cccs2)P(=O)(Oc2ccccc2)Oc2ccccc2)cc1 (stereo not drawn) | 740 M⁻¹ s⁻¹ | 4 M⁻¹ s⁻¹ | 300 M⁻¹ s⁻¹ | 1 M⁻¹ s⁻¹ | 430 M⁻¹ s⁻¹ |  | 
C[C@@H](O)[C@H](NC(=O)OCc1ccccc1)C(=O)NC(c1ccc(C(=N)N)cc1)P(=O)(Oc1ccccc1)Oc1ccccc1 (stereo partly drawn) | 2220 M⁻¹ s⁻¹ | 3 M⁻¹ s⁻¹ | 97 M⁻¹ s⁻¹ |  |  | inactive | 
N=C(N)c1ccc(C(NC(=O)CCC(=O)O)P(=O)(Oc2ccccc2)Oc2ccccc2)cc1 (stereo not drawn) | 857 M⁻¹ s⁻¹ | 0.3 M⁻¹ s⁻¹ | 45 M⁻¹ s⁻¹ | 0.2 M⁻¹ s⁻¹ |  |  | 
C[C@H](NC(=O)OCc1ccccc1)C(=O)N[C@H](C)C(=O)N[C@@H](C)C(=O)NC(c1ccc(C(N)N)cc1)P(=O)(Oc1ccccc1)Oc1ccccc1 (stereo partly drawn) | 730 M⁻¹ s⁻¹ | 7 M⁻¹ s⁻¹ | 1780 M⁻¹ s⁻¹ | 2 M⁻¹ s⁻¹ | 590 M⁻¹ s⁻¹ |  | 
C[C@H](NC(=O)[C@@H](C)NC(=O)CCC(=O)O)C(=O)NC(c1ccc(C(=N)N)cc1)P(=O)(Oc1ccccc1)Oc1ccccc1 (stereo partly drawn) | 260 M⁻¹ s⁻¹ | 0.3 M⁻¹ s⁻¹ | 640 M⁻¹ s⁻¹ | 0.7 M⁻¹ s⁻¹ |  |  | 
C[C@H](NC(=O)[C@@H](CC(=O)O)NC(=O)OCc1ccccc1)C(=O)NC(c1ccc(C(=N)N)cc1)P(=O)(Oc1ccccc1)Oc1ccccc1 (stereo partly drawn) | 240 M⁻¹ s⁻¹ | 6 M⁻¹ s⁻¹ | 2550 M⁻¹ s⁻¹ | 0.7 M⁻¹ s⁻¹ |  |  | 
N=C(N)c1ccc(C(NC(=O)/C=C/c2ccccc2)P(=O)(Oc2ccccc2)Oc2ccccc2)cc1 (stereo not drawn) | 400 M⁻¹ s⁻¹ | 3 M⁻¹ s⁻¹ | 110 M⁻¹ s⁻¹ | 0.3 M⁻¹ s⁻¹ | 340 M⁻¹ s⁻¹ |  | 
N=C(N)c1ccc(C(NC(=O)[C@@H]2CCCN2C(=O)c2ccccc2Oc2ccccc2)P(=O)(Oc2ccccc2)Oc2ccccc2)cc1 (stereo partly drawn) | 610 M⁻¹ s⁻¹ | 60 M⁻¹ s⁻¹ | 7760 M⁻¹ s⁻¹ | 0.9 M⁻¹ s⁻¹ |  |  | 
C[C@H](NC(=O)[C@@H](C)NC(=O)OCc1ccccc1)C(=O)NC(c1ccc(C(=N)N)cc1)P(=O)(Oc1ccccc1)Oc1ccccc1 (stereo partly drawn) | 820 M⁻¹ s⁻¹ | 5 M⁻¹ s⁻¹ | 3620 M⁻¹ s⁻¹ | 2 M⁻¹ s⁻¹ | 480 M⁻¹ s⁻¹ |  | 
CC(C)(C)OC(=O)N[C@H](Cc1ccccc1)C(=O)N1CCC[C@H]1C(=O)NC(c1ccc(C(N)N)cc1)P(=O)(Oc1ccccc1)Oc1ccccc1 (stereo partly drawn) | 170 M⁻¹ s⁻¹ | 56 M⁻¹ s⁻¹ | 130 M⁻¹ s⁻¹ | 0.4 M⁻¹ s⁻¹ |  |  | 
C[C@H](NC(=O)[C@@H](CC(=O)OC(C)(C)C)NC(=O)OCc1ccccc1)C(=O)NC(c1ccc(C(=N)N)cc1)P(=O)(Oc1ccccc1)Oc1ccccc1 (stereo partly drawn) | 280 M⁻¹ s⁻¹ |  | 2000 M⁻¹ s⁻¹ | 3 M⁻¹ s⁻¹ |  |  | inactive
N=C(N)c1ccc(CC(NC(=O)OCc2ccccc2)P(=O)(Oc2ccccc2)Oc2ccccc2)cc1 (stereo not drawn) | 2750 M⁻¹ s⁻¹ | 2.1 M⁻¹ s⁻¹ | 24 M⁻¹ s⁻¹ | 17 M⁻¹ s⁻¹ |  |  | 
N=C(N)c1ccc(C(NC(=O)[C@@H]2CCCN2C(=O)OCc2ccccc2)P(=O)(Oc2ccccc2)Oc2ccccc2)cc1 (stereo partly drawn) | 790 M⁻¹ s⁻¹ | 34 M⁻¹ s⁻¹ | 910 M⁻¹ s⁻¹ | 1.2 M⁻¹ s⁻¹ |  |  | 
NC(N)c1ccc(C(NC(=O)c2cccc(Oc3ccccc3)c2)P(=O)(Oc2ccccc2)Oc2ccccc2)cc1 (stereo not drawn) | 340 M⁻¹ s⁻¹ | 1 M⁻¹ s⁻¹ | 50 M⁻¹ s⁻¹ |  | 470 M⁻¹ s⁻¹ | inactive | 
CC(C)[C@H](NC(=O)OCc1ccccc1)C(=O)NC(c1ccc(C(=N)N)cc1)P(=O)(Oc1ccccc1)Oc1ccccc1 (stereo partly drawn) | 6.7 M⁻¹ s⁻¹ | 0.7 M⁻¹ s⁻¹ | 41 M⁻¹ s⁻¹ | 21.2 M⁻¹ s⁻¹ |  |  | 
C[C@H](NC(=O)[C@H]1CCCN1C(=O)OCc1ccccc1)C(=O)NC(c1ccc(C(=N)N)cc1)P(=O)(Oc1ccccc1)Oc1ccccc1 (stereo partly drawn) | 380 M⁻¹ s⁻¹ | 5 M⁻¹ s⁻¹ | 240 M⁻¹ s⁻¹ | 1 M⁻¹ s⁻¹ |  |  | 
N=C(N)c1ccc(C(NC(=O)[C@@H]2CCCN2C(=O)CC(c2ccccc2)c2ccccc2)P(=O)(Oc2ccccc2)Oc2ccccc2)cc1 (stereo partly drawn) | 250 M⁻¹ s⁻¹ | 1830 M⁻¹ s⁻¹ | 2660 M⁻¹ s⁻¹ |  |  | inactive | 
C[C@H](NC(=O)[C@@H](Cc1ccccc1)NC(=O)OCc1ccccc1)C(=O)NC(c1ccc(C(N)N)cc1)P(=O)(Oc1ccccc1)Oc1ccccc1 (stereo partly drawn) | 1770 M⁻¹ s⁻¹ | 4.2 M⁻¹ s⁻¹ | 3010 M⁻¹ s⁻¹ | 4 M⁻¹ s⁻¹ |  |  | 
N=C(N)c1ccc(C(NC(=O)[C@H](CCCCN)NC(=O)OCc2ccccc2)P(=O)(Oc2ccccc2)Oc2ccccc2)cc1 (stereo partly drawn) | 30 M⁻¹ s⁻¹ | 1 M⁻¹ s⁻¹ | 30 M⁻¹ s⁻¹ |  | 15 M⁻¹ s⁻¹ | inactive | 
N=C(N)c1ccc(C(NC(=O)[C@@H]2CCCN2C(=O)CCc2ccccc2)P(=O)(Oc2ccccc2)Oc2ccccc2)cc1 (stereo partly drawn) | 1510 M⁻¹ s⁻¹ | 50 M⁻¹ s⁻¹ | 1520 M⁻¹ s⁻¹ | 0.4 M⁻¹ s⁻¹ |  |  | 
NCCCCCC(NC(=O)OCc1ccccc1)P(=O)(Oc1ccccc1)Oc1ccccc1 (stereo not drawn) | 23 M⁻¹ s⁻¹ | 1.1 M⁻¹ s⁻¹ | 21 M⁻¹ s⁻¹ | 0.7 M⁻¹ s⁻¹ |  |  | 
NC(N)c1ccc(C(NC(=O)OCc2cccc3ccccc23)P(=O)(Oc2ccccc2)Oc2ccccc2)cc1 (stereo not drawn) | 160 M⁻¹ s⁻¹ | 12 M⁻¹ s⁻¹ | 30 M⁻¹ s⁻¹ |  | 90 M⁻¹ s⁻¹ | inactive | 
NC(N)c1ccc(C(NC(=O)[C@@H]2CCCN2C(=O)CNS(=O)(=O)Cc2ccccc2)P(=O)(Oc2ccccc2)Oc2ccccc2)cc1 (stereo partly drawn) | 3650 M⁻¹ s⁻¹ | 87 M⁻¹ s⁻¹ | 37100 M⁻¹ s⁻¹ | 2 M⁻¹ s⁻¹ |  |  | 
NC(N)c1ccc(C(NC(=O)c2ccccc2Oc2ccccc2)P(=O)(Oc2ccccc2)Oc2ccccc2)cc1 (stereo not drawn) | 540 M⁻¹ s⁻¹ | 1 M⁻¹ s⁻¹ | 670 M⁻¹ s⁻¹ | 0.4 M⁻¹ s⁻¹ | 340 M⁻¹ s⁻¹ |  | 
N=C(N)c1ccc(C(NC(=O)/C=C/c2ccco2)P(=O)(Oc2ccccc2)Oc2ccccc2)cc1 (stereo not drawn) | 1740 M⁻¹ s⁻¹ | 32 M⁻¹ s⁻¹ | 360 M⁻¹ s⁻¹ |  | 1740 M⁻¹ s⁻¹ | inactive | 
